CAL PDZ FP-1 = untagged CAL PDZ binding inhibitors, primary screen, biochemical, fluorescence polarization, HTS; Golgi-associated PDZ and coiled-coil motif-containing protein (Homo sapiens), Q9HD26; purified CAL PDZ, TMR-peptide fluorescence polarization, 1 h; inhibition, % at 24.9 µM; hit rate 0.92% among 300,000;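 active means mean inhibition of at least 30% with at least half of replicates also reaching 30%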;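 further: 0% = DMSO neutral control and 100% = excess unlabeled competitor peptide PRC23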
Rtt109 HAT inh = inhibitors of C. albicans Rtt109/Vps75 HAT, primary screen, biochemical, ThioGlo CoA-SH fluorescence, plate reader; purified Rtt109/Vps75, 4 h; inhibition, % at 34.9 µM; hit rate 0.16% among 330,000; Histone acetyltransferase RTT109 (Candida albicans (strain SC5314 / ATCC MYA-2876)), …;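 active means inhibition of at least 50% in every replicate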
Target sequence (Q5AAJ8 whole entry, looked up): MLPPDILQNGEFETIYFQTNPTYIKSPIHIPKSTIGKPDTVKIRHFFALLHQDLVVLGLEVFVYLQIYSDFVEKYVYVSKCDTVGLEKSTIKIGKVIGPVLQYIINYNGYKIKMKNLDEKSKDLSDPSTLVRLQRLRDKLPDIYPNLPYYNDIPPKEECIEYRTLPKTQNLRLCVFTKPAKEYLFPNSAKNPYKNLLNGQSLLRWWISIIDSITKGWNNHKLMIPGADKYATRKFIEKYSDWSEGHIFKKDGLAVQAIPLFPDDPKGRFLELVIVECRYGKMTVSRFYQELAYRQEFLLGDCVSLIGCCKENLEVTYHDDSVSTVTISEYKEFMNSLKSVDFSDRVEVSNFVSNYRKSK
ALR H2O2 inh = inhibitors of human ALR sulfhydryl oxidase, primary screen, biochemical, H2O2 detection, HRP-luminol luminescence, single point; FAD-linked sulfhydryl oxidase ALR (Homo sapiens), P55789; purified ALR, DTT oxidation; inhibition, % (concentration not given with the values); hit rate 3.8% among 290,000; AID 485317, 2010;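 active means mean replicate inhibition above about 79%, with every replicate also reaching it, limit read from the data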
Target sequence (P55789 whole entry, looked up): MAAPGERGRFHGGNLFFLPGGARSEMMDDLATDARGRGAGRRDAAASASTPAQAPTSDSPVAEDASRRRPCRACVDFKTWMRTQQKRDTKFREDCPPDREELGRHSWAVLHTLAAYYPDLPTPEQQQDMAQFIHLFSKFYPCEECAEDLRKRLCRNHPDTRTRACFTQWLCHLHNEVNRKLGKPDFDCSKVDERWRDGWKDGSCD
Dyrk1A ADPGlo = rat Dyrk1A kinase inhibitors, primary screen, biochemical, single point, plate reader; Dual specificity tyrosine-phosphorylation-regulated kinase 1A (Rattus norvegicus), Q63470; hit rate 0.43% among 310,000; ADP-Glo luminescence, NFATc1 peptide; AID 504441, 2011; inhibition, % at 12.5 µM; in the data active means inhibition above about 50%;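 further: plate controls were vehicle with enzyme for no effect and no enzyme for full effect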
CAL PDZ FP-2 = CAL PDZ peptide-binding inhibitors, primary screen, biochemical, fluorescence polarization, Cer-tagged CAL PDZ, HTS. Golgi-associated PDZ and coiled-coil motif-containing protein (Homo sapiens), Q9HD26. purified CAL PDZ, TMR-peptide fluorescence polarization, 1 h. hit rate 0.02% among 330,000. inhibition, % at 20 µM;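 active means highest replicate inhibition of at least 40%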;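 further: plate controls were DMSO neutral control wells for no effect and unlabeled competitor peptide control wells for full effect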
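Test system: purified CerCALP PDZ construct; Compound dosing: one concentration, 20 µM compound; Also added: TMR-labelled reporter peptide T*-PRC34 bound in PDZ groove; Read-out: inhibition from polarization loss; Controls: unlabelled peptide and DMSO controls; Signal: FP readout, S and P plane fluorescence; Incubation: 1 h at RT.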
An asterisk follows results filed as active; . = not tested or not shown. An excerpt weighted towards active compounds, which were near 4.3% of everything screened.

SMILES | CAL PDZ FP-1 | Rtt109 HAT inh | ALR H2O2 inh | Dyrk1A ADPGlo | CAL PDZ FP-2
COc1ccc(CNC(=O)CN2C(=O)NC(C)(c3cccc4ccccc34)C2=O)cc1OC (centres undefined) | 41* | 1 | 1 | 5 | -1
Cc1cc(Cl)ccc1OCC(=O)OCC(=O)N(CC(C)C)c1c(N)n(Cc2ccccc2)c(=O)[nH]c1=O | -3 | 0 | -11 | -1 | -1
O=C(NNc1nc2ccc(F)cc2s1)c1cccc(F)c1 | 4 | -8 | 98* | -3 | -1
Cc1[nH]c(SCC(=O)c2c(N)n(C)c(=O)n(C)c2=O)nc1Cc1ccccc1 | -8 | 1 | 6 | 1 | -1
O=S(=O)(Cc1ccc(Cl)cc1)N1CCN(c2ncccn2)CC1 | -1 | -3 | -8 | -5 | -1
CCCCN(C)CCCNC(=O)CS(=O)Cc1nc(-c2ccc(OC)c(OC)c2)oc1C (centres undefined) | 0 | 8 | 100* | -2 | 0
CCOC(=O)N1CCC(NC(=O)CSCc2nc(-c3ccc(C)cc3)oc2C)CC1 | . | -6 | 58 | 1 | -1
Cc1ccn(Cc2n[nH]c(=S)n2Cc2ccccc2)n1 | -4 | 10 | 91* | 3 | -1
C=C1/C=C(\C)C(C)(O)CC(O)CC(=O)C(O)C(O)C(C)CC(C)OC(=O)/C(C)=C/CC/C=C/C(OC)C(O)CC(C)C1 (centres undefined) | 0 | -4 | -1 | -6 | -1
COc1ccc(NC(=O)N(C)C[C@H]2Oc3ccc(NC(=O)c4ccncc4)cc3C(=O)N([C@H](C)CO)C[C@@H]2C)cc1 | 0 | 0 | -7 | 3 | 0
CC(=O)Nc1nc(-c2ccc3c(c2)CC(C)N3C(=O)C2CC2)c(C)s1 (centres undefined) | -3 | 2 | 99* | 2 | -4
CC1=NOC(=O)/C1=C\c1ccc(-c2ccc(Br)cc2C(=O)O)o1 | 1 | 3 | 89* | -1 | 0
Cc1ccc(N2C(=O)N(CC(=O)Nc3c(C)cc(C)cc3Cl)C(=O)C2C)cc1 (centres undefined) | -2 | 7 | 0 | 17 | -3
Cc1cccc(/C=N/Nc2nncc3ccccc23)c1 | . | 5 | 97* | 3 | -4
O=C(Cn1cnc2c(NCc3ccccc3)ncnc21)NCCCN1CCCC1=O | 0 | 3 | . | . | 0
COCC(=O)Nc1nc(-c2ccc([N+](=O)[O-])cc2)cs1 | -3 | -26 | 98* | -2 | -2
CCn1c(=O)cc(SCC(=O)NCCN2CCN(Cc3ccccc3)CC2)c2ccccc21 | . | -3 | -5 | 5 | -3
O=[N+]([O-])c1ccc(/C=N/N2CCCCC2)cc1 | -3 | 5 | 21 | 1 | -1
COc1ccc(CC(=O)Nc2ccc(-c3cn4ccc(C)cc4n3)cc2)cc1 | -1 | 5 | -1 | 5 | 1
Cc1cc(=O)[nH]c(SCC(=O)Nc2ccc(Br)cc2)c1C#N | -2 | 3 | 99* | 6 | -2
CC(Nc1nc2ccccc2n2cnnc12)c1ccccc1 (centres undefined) | 2 | 7 | -4 | 44 | -2
CCc1ccc(N(CC(=O)NCC2CCCO2)C(=O)CCC(=O)Nc2nccs2)cc1 (centres undefined) | 1 | 5 | 0 | -2 | -2
Nc1ncnc2c1nc(N1CCCCC1)n2[C@@H]1O[C@H](CO)[C@@H](O)[C@H]1O | -1 | -16 | -1 | -8 | -1
CN(C(=O)COC(=O)CN1C(=O)C2CC=CCC2C1=O)c1ccccc1 (centres undefined) | -3 | -12 | -1 | -2 | -2
COc1cc(/C=N/N2CCN(c3ccccc3)CC2)cc(OC)c1OC(C)=O | 3 | 5 | 97* | -1 | 0
SMILES | CAL PDZ FP-1 | Rtt109 HAT inh | ALR H2O2 inh | Dyrk1A ADPGlo | CAL PDZ FP-2
Cc1cc(O)c(/C=N/Nc2ccc(Cl)cc2)c(=O)o1 | -3 | 2 | 98* | -5 | -2
CN(C)/C=N/c1sc2c(c1C#N)CCCCC2 | 9 | 3 | 59 | 8 | -1
COc1ccc2c(c1)N(C[C@H](C)CN(C)C)c1ccccc1S2 | 0 | 4 | . | -10 | 1
Cc1c([N+](=O)[O-])c(C(=O)Sc2ccc(Br)cc2)nn1C | -3 | -8 | 99* | 0 | -5
NNC(=O)c1ccccc1CO | . | . | 79* | . | .
C[N+]1=C(/C=C/Nc2ccccc2Cl)C(C)(C)c2ccccc21 | -1 | -15 | . | -3 | -1
Cc1oc(-c2ccccc2Cl)nc1CS(=O)CC(=O)NCc1ccccc1Cl (centres undefined) | -1 | 3 | 99* | -3 | -2
Cc1nc2ccc(S(=O)(=O)N3CCCCC3)cc2s1 | 1 | -1 | -12 | -4 | -3
COC(=O)n1c(=S)oc2cc(Cl)ccc21 | . | . | 96* | . | .
CCOC(=O)N1CCN(c2ccccc2O)CC1 | 0 | -2 | 99* | -5 | -3
CCC(C)N(C(=O)COC(=O)CSc1ccc(C)c(C)c1)C1CCS(=O)(=O)C1 (centres undefined) | -2 | 0 | -12 | 4 | -1
c1ccc(Nc2cccc(Nc3ccccc3)n2)cc1 | -3 | 7 | 99* | -2 | -1
Oc1ccc(N2CCN(Cc3ccc(OCCCN4CCCCC4)cc3)CC2)cc1 | 5 | -4 | 99* | 5 | 0
O=C1C2CCC(C2)C1CN1CCOCC1 (centres undefined) | -3 | 8 | . | 4 | 0
COc1ccc(-c2noc(CCC(=O)N3CCN(c4cccc(F)c4)CC3)n2)cc1 | -2 | -6 | . | . | 0
Cc1cc(C(=O)N2CCN(c3ccccc3O)CC2)c(C)o1 | -2 | -11 | 98* | 4 | -2
N#Cc1c(/N=C/c2ccc(Br)s2)sc2c1CCC2 | -2 | 4 | . | -5 | -2
Cc1ccc(S(=O)(=O)Nc2cc(=O)[nH]c(SCc3ccccc3Cl)n2)cc1 | -1 | -4 | 96* | -2 | 0
O=C(c1ccc(F)cc1F)N1CCN(S(=O)(=O)c2ccc3c(c2)OCCO3)CC1 | 31* | 11 | -2 | . | -1
CCc1ccc(CNc2ccc(N3CCN(C(C)=O)CC3)cc2)cc1 | -2 | -5 | 99* | 11 | 1
Cc1cc(C)cc(-n2cccc2/C=C2/C(=N)N3C(=NC2=O)SN=C3S(C)(=O)=O)c1 | -4 | 5 | 88* | -5 | -5
Cc1cccc(NCc2ccc([N+](=O)[O-])s2)c1 | -1 | 3 | 98* | 11 | 1
Cc1ccc(NC(=O)CSc2n[nH]c(-c3ccco3)n2)c(C)c1 | -4 | 0 | 51 | . | -2
CCn1c(=O)n(CC)c2cc(N)ccc21 | . | 6 | 98* | 5 | 1
COc1ccc(CCC(=O)N2CCN(c3ccc(OC)cc3)CC2)cc1 | -2 | -10 | . | 2 | -1
COC(=O)c1ccc(C(=O)Nc2ccc(N)cc2N)cc1 | 1 | -3 | 92* | 3 | -3

Bioassay records deposited in PubChem BioAssay by Broad Institute.
